ChEMBL document CHEMBL4725432, “Dethioacylation by Sirtuins 1-3: Considerations for Drug Design Using Mechanism-Based Sirtuin Inhibition” (ACS Med Chem Lett, 2020)
pIC50: −log10 of the molar value. Where a name gives a salt, the structure may show the parent alone. Calls of active or inactive are those of the source. The calls are words filed in the database; no cut-off is given here. Non-standard residues stand in square brackets, D forms with d. Residues, ends and D or L forms follow the SMILES beside them. *: point of attachment. Lys(Thioacetyl) = CC(=S)NCCCC[C@H](N)C(=O)O; AMC = Cc1cc(=O)oc2cc(N*)ccc12; Cbz = O=C(OCc1ccccc1)*; Tfa = O=C(C(F)(F)F)*; Butyryl = CCCC(=O)*; NHiPr = CC(C)N*

Legend:
[1] = target: T1, NAD-dependent protein deacetylase sirtuin-1 (Homo sapiens) (UniProt Q96EB6); assay: Inhibition of human N-terminal GST-tagged SIRT1 (193 to 741 residues) expressed in Escherichia coli preincubated with NAD+ for 30 mins using Ac-Gln-Pro-Lys-Lys(Ac)-AMC (oxo-10) as substrate at 1 to 100 uM measured after 90 mins by fluorescence assay; conditions: dose microM 1-100, time 120.0 min
T1 sequence (whole entry): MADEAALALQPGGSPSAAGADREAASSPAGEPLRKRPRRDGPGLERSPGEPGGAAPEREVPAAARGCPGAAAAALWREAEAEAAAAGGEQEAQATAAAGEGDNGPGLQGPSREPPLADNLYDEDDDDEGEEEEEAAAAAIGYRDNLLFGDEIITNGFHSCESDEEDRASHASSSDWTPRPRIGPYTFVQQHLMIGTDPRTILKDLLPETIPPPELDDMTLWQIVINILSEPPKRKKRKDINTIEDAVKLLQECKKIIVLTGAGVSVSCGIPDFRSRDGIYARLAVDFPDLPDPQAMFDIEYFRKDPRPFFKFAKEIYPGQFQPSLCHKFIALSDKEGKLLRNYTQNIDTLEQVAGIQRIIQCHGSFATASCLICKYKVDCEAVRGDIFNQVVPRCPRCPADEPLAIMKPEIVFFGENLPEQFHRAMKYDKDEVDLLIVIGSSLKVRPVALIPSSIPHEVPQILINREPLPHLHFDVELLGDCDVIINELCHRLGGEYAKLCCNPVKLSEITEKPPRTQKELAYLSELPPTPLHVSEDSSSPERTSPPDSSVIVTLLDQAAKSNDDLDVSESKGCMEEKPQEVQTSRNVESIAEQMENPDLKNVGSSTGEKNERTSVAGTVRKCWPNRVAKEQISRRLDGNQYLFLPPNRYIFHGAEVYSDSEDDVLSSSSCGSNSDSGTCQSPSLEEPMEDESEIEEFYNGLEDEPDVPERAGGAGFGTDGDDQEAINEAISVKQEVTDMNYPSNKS
In short: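 Recombinant SIRT1 (100 nM) preincubated 30 min with compound, either with or without NAD+ (500 μM), before the fluorogenic deacetylation read-out. Single-dose %-inhibition. Two independent experiments in duplicate, standard deviation.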

[2] = target: T1, NAD-dependent protein deacetylase sirtuin-1 (Homo sapiens); assay: Inhibition of SIRT1 in HEK293 cells assessed as increase in p53 acetylation co-treated with TSA at 25 uM for 6 hrs by western blot analysis; assay type: cell-based
In short: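 HEK293 cells exposed 6 h to compound at 25 μM together with TSA (1 μM). Whole-cell lysates immunoblotted for Ac-p53 (K382) and total p53. Ratio Ac-p53/p53 normalized to DMSO control. Two independent experiments in duplicate, SEM.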

[3] = target: T2, NAD-dependent protein deacetylase sirtuin-1 (Homo sapiens, UniProt Q96EB6); assay: Inhibition of human recombinant N-terminal GST-tagged SIRT1 (193 to 741 residues) expressed in Escherichia coli using Ac-Gln-Pro-Lys-Lys(Ac)-AMC (oxo-10) as substrate by fluorescence assay
T2 sequence (Q96EB6 whole entry): T1 sequence (whole entry)

[4] = target: T3, NAD-dependent protein deacetylase sirtuin-2 (Homo sapiens) (UniProt Q8IXJ6); assay: Inhibition of human C-terminal His-tagged SIRT2 (50 to 356 residues) expressed in Escherichia coli using Ac-Gln-Pro-Lys-Lys(pro)-AMC (oxo-11) as substrate at 10 uM by fluorescence assay relative to control
T3 sequence (whole entry): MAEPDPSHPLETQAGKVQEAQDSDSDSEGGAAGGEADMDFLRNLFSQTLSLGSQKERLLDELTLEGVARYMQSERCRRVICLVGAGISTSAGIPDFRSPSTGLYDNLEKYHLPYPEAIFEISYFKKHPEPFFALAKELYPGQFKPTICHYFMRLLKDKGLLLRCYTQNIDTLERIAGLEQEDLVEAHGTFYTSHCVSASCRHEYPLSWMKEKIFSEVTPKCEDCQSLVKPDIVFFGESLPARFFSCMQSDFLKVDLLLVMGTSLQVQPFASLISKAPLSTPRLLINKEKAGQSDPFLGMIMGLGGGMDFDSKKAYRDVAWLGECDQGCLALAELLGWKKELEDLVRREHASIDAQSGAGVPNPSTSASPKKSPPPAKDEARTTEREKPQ

[5] = target: T4, NAD-dependent protein deacetylase sirtuin-3, mitochondrial (Homo sapiens) (UniProt Q9NTG7); assay: Inhibition of human N-terminal GST-tagged SIRT3 (102 to 399 residues) expressed in Escherichia coli using Ac-Gln-Pro-Lys-Lys(but)-AMC (oxo-12) as substrate at 10 uM by fluorescence assay relative to control
T4 sequence (whole entry): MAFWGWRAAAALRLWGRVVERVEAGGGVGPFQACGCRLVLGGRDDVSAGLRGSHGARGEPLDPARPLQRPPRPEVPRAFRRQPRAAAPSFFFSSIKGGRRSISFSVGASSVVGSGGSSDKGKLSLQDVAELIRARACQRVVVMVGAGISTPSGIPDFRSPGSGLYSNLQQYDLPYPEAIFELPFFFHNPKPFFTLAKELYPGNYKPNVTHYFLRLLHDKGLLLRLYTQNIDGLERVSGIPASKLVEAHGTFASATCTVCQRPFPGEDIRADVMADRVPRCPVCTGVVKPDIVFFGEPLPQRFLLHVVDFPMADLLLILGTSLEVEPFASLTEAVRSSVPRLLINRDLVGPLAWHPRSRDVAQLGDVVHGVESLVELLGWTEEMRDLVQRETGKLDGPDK

[6] = Metabolic stability of compound in human serum assessed as half life incubated for >10 mins measured after 90 mins by HPLC analysis; assay type: ADME, cell-free
[7] = Metabolic stability of compound in human serum assessed as drug degradation incubated for >10 mins measured after 90 mins by HPLC analysis; assay type: ADME, cell-free; conditions: 1.5 h
[8] = target: T4, NAD-dependent protein deacetylase sirtuin-3, mitochondrial (Homo sapiens); assay: Inhibition of human recombinant N-terminal GST-tagged SIRT3 (102 to 399 residues) deacetylation activity in presence of substrate and NAD+ at 15 uM after 60 mins measured by reversed-phase UPLC-MS analysis relative to control
[9] = target: T2, NAD-dependent protein deacetylase sirtuin-1; assay: Inhibition of human recombinant SIRT1 expressed in Escherichia coli in presence of acyl peptide acetyl-H3K9 as substrate incubated for 5 mins by HPLC analysis
[10] = target: T1, NAD-dependent protein deacetylase sirtuin-1 (Homo sapiens); assay: Inhibition of human recombinant N-terminal GST-tagged SIRT1 (193 to 741 residues) deacetylation activity in presence of substrate and NAD+ at 15 uM after 60 mins by reversed-phase UPLC-MS analysis relative to control
[11] = target: T3, NAD-dependent protein deacetylase sirtuin-2 (Homo sapiens); assay: Inhibition of human recombinant C-terminal His-tagged SIRT2 (50 to 356 residues) deacetylation activity in presence of substrate and NAD+ incubated for 60 mins measured after 90 mins by fluorescence assay
In short: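 Recombinant SIRT2 (100 nM or 250 nM) incubated with fluorogenic thioacyl or oxo lysine-AMC substrates plus NAD+. Deacylation read by fluorescence. Two independent experiments in duplicate, standard deviation.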

[12] = test system: HEK293; assay: Inhibition of deacetylation activity in HEK293 cell lysate incubated with substrate for 2 hrs at 50 uM measured after 90 mins by fluorescence assay; assay type: functional, subcellular; conditions: Homo sapiens
In short: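 Fluorogenic thioacyl or acyl lysine-AMC substrates incubated with fresh HEK293 cell lysate (~65 μg). Deacylation measured by fluorescence. Two independent experiments in duplicate, standard deviation.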

[13] = target: T1, NAD-dependent protein deacetylase sirtuin-1 (Homo sapiens); assay: Inhibition of human recombinant N-terminal GST-tagged SIRT1 (193 to 741 residues) expressed in Escherichia coli using Ac-Gln-Pro-Lys-Lys(Ac)-AMC (oxo-10) as substrate at 100 uM by fluorescence assay relative to control
[14] = target: T3, NAD-dependent protein deacetylase sirtuin-2 (Homo sapiens); assay: Inhibition of human C-terminal His-tagged SIRT2 (50 to 356 residues) expressed in Escherichia coli using Ac-Gln-Pro-Lys-Lys(pro)-AMC (oxo-11) as substrate at 100 uM by fluorescence assay relative to control
[15] = target: T4, NAD-dependent protein deacetylase sirtuin-3, mitochondrial (Homo sapiens); assay: Inhibition of human N-terminal GST-tagged SIRT3 (102 to 399 residues) expressed in Escherichia coli using Ac-Gln-Pro-Lys-Lys(but)-AMC (oxo-12) as substrate at 100 uM by fluorescence assay relative to control
[16] = target: T5, NAD-dependent protein deacetylase sirtuin-2 (Homo sapiens, UniProt Q8IXJ6); assay: Inhibition of human C-terminal His-tagged SIRT2 (50 to 356 residues) expressed in Escherichia coli using Ac-Gln-Pro-Lys-Lys(pro)-AMC (oxo-11) as substrate by fluorescence assay
T5 sequence (Q8IXJ6 whole entry): T3 sequence (whole entry)

SMILES: NC(=O)C1CCCc2c1[nH]c1ccc(Cl)cc21 (centres undefined)
- inhibition [1]: inactive
- inhibition [2]: Active

SMILES: CCNC(=S)NCCCC[C@H](NC(=O)OCc1ccccc1)C(=O)N[C@@H](Cc1c[nH]c2ccccc12)C(=O)NC(C)C
- pIC50 [3]: 5.72
- inhibition [4]: 71%
- inhibition [5]: 2%
- inhibition [1]: Active
- half-life [6]: < 1 h
- Activity [7]: Not Active

SMILES: CC(=S)NCCCC[C@H](NC(=O)OCc1ccccc1)C(=O)Nc1ccccc1
- inhibition [1]: inactive
- inhibition [8]: inactive
- pIC50 [9]: 5.19
- inhibition [10]: inactive

SMILES: CCCC(=O)NCCCC[C@H](NC(=O)[C@H](CCCCN)NC(=O)[C@@H]1CCCN1C(=O)[C@H](CCC(N)=O)NC(C)=O)C(=O)Nc1ccc2c(C)cc(=O)oc2c1 (Ac-QPKK(Butyryl)-{AMC})
- inhibition [11]: Active
- Activity [12]: Active

SMILES: Cc1cc(C)nc(SCC(=O)Nc2ncc(Cc3cccc4ccccc34)s2)n1
- inhibition [2]: inactive

SMILES: CC(C)NC(=O)[C@H](Cc1c[nH]c2ccccc12)NC(=O)[C@H](CCCCNC(=O)C(F)F)NC(=O)OCc1ccccc1
- inhibition [13]: 29%
- inhibition [14]: 17%
- inhibition [1]: inactive
- inhibition [15]: 9%

SMILES: CC(=O)N[C@@H](CCC(N)=O)C(=O)N1CCC[C@H]1C(=O)N[C@@H](CCCCN)C(=O)N[C@@H](CCCCNC(C)=S)C(=O)Nc1ccc2c(C)cc(=O)oc2c1 (Ac-QPK[Lys(Thioacetyl)]-{AMC})
- Activity [12]: Active

SMILES: CCCCNC(=S)NCCCC[C@H](NC(=O)OCc1ccccc1)C(=O)N[C@@H](Cc1c[nH]c2ccccc12)C(=O)NC(C)C
- pIC50 [3]: 5.95
- pIC50 [16]: 5.85
- inhibition [1]: Active
- inhibition [15]: 2%

SMILES: CC(C)NC(=O)[C@H](Cc1c[nH]c2ccccc12)NC(=O)[C@H](CCCCNC(=O)C(F)(F)F)NC(=O)OCc1ccccc1 (Cbz-Lys(Tfa)-Trp-NHiPr)
- inhibition [13]: 24%
- inhibition [14]: 3%
- inhibition [1]: inactive
- inhibition [2]: inactive
- inhibition [15]: 5%
